From ChEMBL document CHEMBL1155309, “Synthesis of 3,6-disubstituted 7H-1,2,4-triazolo[3,4-b]-1,3,4-thiadiazines as novel analgesic/anti-inflammatory compounds” (Eur J Med Chem, 2009) come the findings set out here.

Molecules are shown by their SMILES.

Data set [1] concerns Mus musculus. The data set can be described thus: Analgesic activity in BALB/c mouse assessed as decrease in acetic acid-induced writhing at 100 mg/kg, po administered 1 hr prior to acetic acid challenge by Koster's test. Format: functional. Summed up:
(§1)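 Test samples suspended in distilled water/0.5% CMC given orally; vehicle to controls. 1 h later, 3% (w/v) acetic acid i.p. (0.1 ml/10 g). Starting 5 min after injection, writhings counted for 10 min. Result expressed as % change from writhing controls. Groups of 4 mice (preliminary 100 mg/kg) or 4–5 mice (50/200 mg/kg). Two-tailed Student's t test.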

Data set [2] has as its system Mus musculus. Briefly: Analgesic activity in BALB/c mouse assessed as decrease in acetic acid-induced writhing at 50 mg/kg, po administered 1 hr prior to acetic acid challenge by Koster's test. Format: functional. In outline: as §1
(Writhing tests count abdominal constrictions after an irritant is injected.)

Data set [3] has as its system Mus musculus. Briefly: Analgesic activity in BALB/c mouse assessed as decrease in acetic acid-induced writhing at 200 mg/kg, po administered 1 hr prior to acetic acid challenge by Koster's test. Format: functional. Summed up: as §1
For data set [4], the system named is Mus musculus. The data set can be described thus: Antioxidant activity in BALB/c mouse assessed as TBARS level per gram of wet weight of tissue at 200 mg/kg, po. The format is functional. Set-up: unit: nmol/g. In outline:
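Mice dosed orally at 200 mg/kg were killed under ether 8 h after the writhing test and stomachs removed. Tissue extract supernatant obtained by centrifugation (1000×g 10 min, then 2000×g 30 min, 4 °C). Heated with TBA in boiling water for 60 min, TCA added, absorbance read at 532 nm against blank tissue. Calibrated with 1,1,3,3-tetraethoxypropane; reported as nmol TBARS/g wet tissue.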

For data set [5], the system named is Mus musculus. Briefly: Acute toxicity in BALB/c mouse assessed as diarrhea and depression at 50 to 200 mg/kg, po after 72 hrs. Set-up: dose 50-200 mg/kg, route oral. The format is organism-based. Conditions: in vivo.
Data set [6] deals with Mus musculus. Briefly: Antiinflammatory activity in BALB/c mouse assessed as inhibition of carrageenan-induced paw edema at 200 mg/kg, po after 360 mins. Format: functional. The conditions noted are these: 6 h. Summed up:
(§2)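 Oral dosing in 0.5% CMC/water suspension, vehicle for controls. 1 h later, carrageenan (0.5 mg/25 µl saline) injected subplantar into right hind paw, 25 µl saline into left. Right–left footpad thickness measured by dial callipers every 90 min for 6 h. % inhibition = [(n − n′)/n]×100 versus control. Groups of 3 (100 mg/kg screen) or 4–5 mice.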
For orientation: The carrageenan paw model is a standard test of acute inflammation.

The test system of data set [7] is Mus musculus. The data set can be described thus: Antiinflammatory activity in BALB/c mouse assessed as inhibition of carrageenan-induced paw edema at 200 mg/kg, po after 270 mins. Conditions: 4.5 h.
For data set [8], the system named is Mus musculus. Briefly: Antiinflammatory activity in BALB/c mouse assessed as inhibition of carrageenan-induced paw edema at 100 mg/kg, po after 180 mins. Conditions: 3 h.
The subject of data set [9] is Mus musculus. Briefly: Antiinflammatory activity in BALB/c mouse assessed as inhibition of carrageenan-induced paw edema at 100 mg/kg, po after 90 mins. The format is functional. The conditions noted are these: 1.5 h. In outline: as §2
For data set [10], the system named is Mus musculus. The data set can be described thus: Antiinflammatory activity in BALB/c mouse assessed as inhibition of carrageenan-induced paw edema at 100 mg/kg, po after 180 mins. Format: functional. The conditions noted are these: 3 h. Summed up: as §2
Data set [11] concerns Mus musculus. Briefly: Antiinflammatory activity in BALB/c mouse assessed as inhibition of carrageenan-induced paw edema at 100 mg/kg, po after 270 mins. Format: functional. The conditions noted are these: 4.5 h. In outline:
as §2

For data set [12], the system named is Mus musculus. Briefly: Antiinflammatory activity in BALB/c mouse assessed as inhibition of carrageenan-induced paw edema at 100 mg/kg, po after 360 mins. The format is functional. Conditions: 6 h. Summed up: as §2
Data set [13] has as its system Mus musculus. Briefly: Antiinflammatory activity in BALB/c mouse assessed as inhibition of carrageenan-induced paw edema at 50 mg/kg, po after 90 mins. Format: functional. The conditions noted are these: 1.5 h. In outline:
as §2

Data set [14] has as its system Mus musculus. Briefly: Gastrointestinal toxicity in BALB/c mouse assessed as acute ulcerogenic risk at 200 mg/kg, po. Also noted: dose 200 mg/kg, route oral. The conditions noted are these: in vivo. The format is organism-based. In outline:
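Mice, fasted overnight with free water, received 200 mg/kg orally as a suspension in distilled water with 0.5% carboxymethyl cellulose, in groups of 4–5. They were first used in the acetic acid writhing test. Eight hours after that test they were killed under deep ether anaesthesia, and their stomachs were removed and scored for ulcers. Acetylsalicylic acid 200 mg/kg was the reference.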

Data set [15] deals with Mus musculus. The data set can be described thus: Antiinflammatory activity in BALB/c mouse assessed as inhibition of carrageenan-induced paw edema at 200 mg/kg, po after 270 mins. The format is functional. The conditions noted are these: 4.5 h. Summed up:
as §2

With `COc1ccc(Cc2nnc3n2N=C(c2ccccc2)CS3)cc1`, the inhibition in vivo (in general, the share of the control response that was lost under treatment) at 100 mg/kg in data set [1] stood at 39.5%. For the same compound, the inhibition in vivo at 50 mg/kg in data set [2] came out at 14.3%. Besides, the inhibition in vivo at 200 mg/kg in [3] amounted to 46.4%. For the same compound, the values for the Activity in data set [4] and in [5] were 112.3 nmol and “Non-toxic”, respectively.

With `COc1ccc(CCc2nnc3n2N=C(c2ccccc2)CS3)cc1`, the inhibition in vivo at 200 mg/kg in data set [6] was determined as 37.5%; in data set [3] it was 44.2%; in data set [7], 50%. In addition, in data set [1], the inhibition in vivo at 100 mg/kg worked out at 42.8%. Also, the inhibition in vivo at 50 mg/kg in data set [2] worked out at 6.4%. Also, the Activity was 110.8 nmol in data set [4] and “Non-toxic” in data set [5].

`COc1cc(Cc2nnc3n2N=C(c2ccc(F)cc2)CS3)cc(OC)c1OC`: the inhibition in vivo at 200 mg/kg in data set [6] worked out at 25%; in data set [3], 52.2%; in data set [7] it was 24.9%. The figures for the inhibition in vivo at 100 mg/kg in data set [1] and in [8] were 35% and 26.8%, respectively. Further, in data set [2], the inhibition in vivo at 50 mg/kg was determined as 22.1%. Also, the Activity in data set [4] is 107.6 nmol; in data set [5], “Non-toxic”.

As to `COc1cc(CCc2nnc3n2N=C(c2ccc(F)cc2)CS3)cc(OC)c1OC`, the inhibition in vivo at 100 mg/kg in data set [9] stood at 40.7%; in data set [10], 21.4%; in data set [11] it was 57.9%; in data set [12] it was 38.9%; in data set [1], 43.1%. Moreover, the inhibition in vivo at 50 mg/kg in data set [13] stood at 34.5%; in data set [2] it was 35.2%. The inhibition in vivo at 200 mg/kg worked out at 23% in [6], 56.1% in data set [3] and 46.4% in [7]. Further, the Activity in [4] is given as 105.1 nmol; in data set [5], “Non-toxic”.

Consider `COc1cc(CCc2nnc3n2N=C(c2ccccc2)CS3)cc(OC)c1OC`, for which the values for the inhibition in vivo at 100 mg/kg in [9], in data set [1] and in data set [8] were 31.7%, 17.1% and 38.5%, respectively. Besides, the inhibition in vivo at 200 mg/kg in data set [6] worked out at 29.2%; in [3], 27.5%; in data set [7] it was 46.4%. Further, the inhibition in vivo at 50 mg/kg in [2] stood at 32.4%. The Activity is given as 100.3 nmol in data set [4] and “Non-toxic” in data set [5].

For `COc1ccc(Cc2nnc3n2N=C(c2ccc(Cl)cc2)CS3)cc1`, the inhibition in vivo at 200 mg/kg was 38.9% in data set [6], 39% in data set [3] and 25% in data set [7]. In data set [1], the inhibition in vivo at 100 mg/kg worked out at 33%. In data set [2], the inhibition in vivo at 50 mg/kg stood at 9.9%. Besides, the values for the Activity entry in data set [14], in data set [4] and in data set [5] were “Non-toxic”, 97.9 nmol and “Non-toxic”, respectively.

Turning to `COc1ccc(Cc2nnc3n2N=C(c2ccc(F)cc2)CS3)cc1`, the inhibition in vivo at 200 mg/kg in data set [6] stood at 41.7%; in [3], 31.5%; in [7], 53.6%. Further, the inhibition in vivo at 100 mg/kg was 26.3% in [1] and 34.3% in [8]. In data set [2], the inhibition in vivo at 50 mg/kg was determined as 20.5%. Also, the Activity in [4] is on record as 95.4 nmol; in [5], “Non-toxic”.

On to `COc1cc(CCc2nnc3n2N=C(c2ccc(Cl)cc2)CS3)cc(OC)c1OC`, for which the inhibition in vivo at 100 mg/kg in [9] amounted to 29.3%; in data set [11], 34.3%; in data set [1], 50.2%; in data set [8], 36.9%. Besides, the inhibition in vivo at 200 mg/kg in data set [6] amounted to 25%; in data set [3], 54.8%; in [7], 39.1%. The inhibition in vivo at 50 mg/kg in [2] is 28.5%. For the same compound, the Activity is on record as 101.9 nmol in data set [4] and “Non-toxic” in data set [5].

In the case of `COc1cc(Cc2nnc3n2N=C(c2ccccc2)CS3)cc(OC)c1OC`, the inhibition in vivo at 100 mg/kg in data set [9] turned out to be 24%; in data set [11], 23.6%; in data set [1] it was 53%; in data set [8], 34.9%. Besides, the inhibition in vivo at 200 mg/kg was determined as 33.3% in data set [6], 58.4% in data set [3] and 32.2% in [7]. In addition, the inhibition in vivo at 50 mg/kg in data set [2] was 32.4%. The Activity entry in data set [14] is “Non-toxic”; in [4] it was 92.2 nmol; in data set [5], “Non-toxic”.

Turning to `COc1ccc(Cc2n[nH]c(=S)n2N)cc1`, the values for the inhibition in vivo at 200 mg/kg in [6], in [3] and in data set [7] were 33.3%, 46.7% and 32.2%, respectively. Further, in data set [1], the inhibition in vivo at 100 mg/kg came to 30.2%. Also, the inhibition in vivo at 50 mg/kg in data set [2] was found to be 23.4%. The figures for the Activity result in [14], in [4] and in data set [5] were “Non-toxic”, 93 nmol and “Non-toxic”, respectively.

As for `COc1cc(Cc2nnc3n2N=C(c2ccc(Cl)cc2)CS3)cc(OC)c1OC`, the values for the inhibition in vivo at 200 mg/kg in [6], in data set [3] and in [7] were 25%, 23.4% and 41%, respectively. Also, the inhibition in vivo at 100 mg/kg in [1] was 32.6%. Further, the inhibition in vivo at 50 mg/kg in data set [2] was 13.5%. The Activity was 101.1 nmol in data set [4] and “Non-toxic” in data set [5].

Regarding `COc1ccc(CCc2n[nH]c(=S)n2N)cc1`, the inhibition in vivo at 200 mg/kg in [6] amounted to 37.5%; in data set [3], 56.1%; in [7], 33.9%. In addition, the inhibition in vivo at 100 mg/kg in [1] stood at 56.6%. In data set [2], the inhibition in vivo at 50 mg/kg stood at 9.5%. For the same compound, the Activity result in data set [14] is listed as “Non-toxic”; in data set [4], 105.9 nmol; in [5], “Non-toxic”.

In the case of `COc1ccc(CCc2nnc3n2N=C(c2ccc(Cl)cc2)CS3)cc1`, the inhibition in vivo at 200 mg/kg came out at 20.4% in data set [15], 50% in [6] and 62.4% in data set [3]. In addition, the inhibition in vivo at 100 mg/kg in data set [1] was 71.5%; in data set [8], 29.4%. The inhibition in vivo at 50 mg/kg in data set [2] turned out to be 20.2%. In addition, the Activity in data set [4] is 108.4 nmol; in [5], “Non-toxic”.

Take `COc1ccc(CCc2nnc3n2N=C(c2ccc(F)cc2)CS3)cc1`: the inhibition in vivo at 100 mg/kg in data set [9] came out at 26%; in data set [1] it was 29.2%; in data set [8], 33.7%. Also, the inhibition in vivo at 200 mg/kg in data set [6] was 27.1%; in data set [3], 37%; in [7], 34%. In addition, the inhibition in vivo at 50 mg/kg in data set [2] turned out to be 25%. The Activity is recorded as 103.5 nmol in data set [4] and “Non-toxic” in data set [5].

Take `CC(=O)Oc1ccccc1C(=O)O` [ASPIRIN]: in [3], the inhibition in vivo at 200 mg/kg was 54.4%. In addition, the Activity in data set [4] is given as 118.2 nmol.

In the case of `COc1ccc2c(c1)c(CC(=O)O)c(C)n2C(=O)c1ccc(Cl)cc1` [INDOMETHACIN], the inhibition in vivo at 100 mg/kg in data set [9] was found to be 41.9%; in data set [8], 43.1%.
